One data set concerns the target Glutamate NMDA receptor. Briefly: Affinity against 3[H]TCP binding to N-methyl-D-aspartate glutamate receptor in rat brain membranes. The format is cell membranes.
Data set [1] can be described thus: logD value was determined. Type of data set: physicochemical. Conditions: octanol/water.
Data set [2] is described as follows: pKa value was determined. The format is physicochemical.
A short description of data set [3]: Inhibitory activity against NMDA closed channel block. Type of data set: functional. The gist of the method: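 Oocytes (stage V-VI, defolliculated with 0.2% collagenase) were held 48-72 h at 18-22 °C in ND96 and superfused at ~4 mL/min. Controls were two 100 µM NMDA pulses 15 min apart. Cells then sat 30 min in 10 µM 7-chlorokynurenate plus inhibitor, were washed 1-2 min and retested with 100 µM NMDA. 100 µM kainate served as internal control. One application per cell.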

Data set [4] can be described thus: Inhibitory activity against NMDA open channel block. The format is functional. Put shortly: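 Superfused oocytes got a single inhibitor application per cell during NMDA response. Current at 300 s was normalized to the initial NMDA current. Inhibition = (mean control (NMDA alone) − test)/control × 100%.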
A short description of data set [5]: Ratio (closed/open) was determined. Type of data set: functional. The gist of the method: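 Oocytes injected with forebrain-derived RNA and held 48–72 h at 18–22 °C, then superfused. Open block: current 300 s after NMDA plus inhibitor, normalised to initial NMDA current, expressed as % of NMDA-alone controls, one application per cell. Closed block: 30 min inhibitor with 10 µM 7-chlorokynurenate, 1–2 min wash, then 100 µM NMDA, with 100 µM kainate as internal control. Ratio = closed/open IC50.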

Results on 29 compounds are retold here after ChEMBL document CHEMBL1128589, “Novel benzo[b]quinolizinium cations as uncompetitive N-methyl-D-aspartic acid (NMDA) antagonists: the relationship between log D and agonist independent (closed) NMDA channel block” (J Med Chem, 1995).

Each structure is given as a SMILES string. Bounds are passed on as bounds.

In turn, `Oc1cccc2[n+]1C1CC(c3ccoc3)(c3ccoc3)C2c2ccccc21` (racemic) displayed a Ki on Glutamate NMDA receptor of 3780 nM.
Regarding `COC(=O)C12CC(c3ccoc3)(c3ccoc3)C(c3ccccc31)c1cccc[n+]12` (racemic), the affinity on Glutamate NMDA receptor, expressed as Ki, was 39 nM.
`c1ccc2c(c1)C1CC(c3ccoc3)(c3ccoc3)C2c2c3ccccc3cc[n+]21` (racemic): the Ki on Glutamate NMDA receptor was 19 nM.
Take `COc1ccc[n+]2c1C1c3ccccc3C2CC1(c1ccoc1)c1ccoc1` (racemic): on Glutamate NMDA receptor, the Ki came to 19 nM.
On the same count and under the same terms, with `CCCCCCCCOc1cccc2c1C1c3cccc[n+]3C2CC1(c1ccoc1)c1ccoc1` (racemic) the figure was 3380 nM.
The compound `N#CC12CC(c3ccoc3)(c3ccoc3)C(c3ccccc31)c1cccc[n+]12` (racemic) came in with a Ki on Glutamate NMDA receptor of 10 nM.
Regarding `Oc1ccc[n+]2c1C1c3ccccc3C2CC1(c1ccoc1)c1ccoc1` (racemic), the logD in data set [1] is 1.66. The compound also displayed a pKa in data set [2] of 4.88. For the same compound, the IC50 in data set [3] stood at 24800 nM; in data set [4], 557 nM. The same compound displayed an inhibition constant Ki at Glutamate NMDA receptor of 294 nM. Besides, in data set [5], the Ratio worked out at 44.6.
On Glutamate NMDA receptor, `Oc1cc(O)c2c(c1)C1CC(c3ccoc3)(c3ccoc3)C2c2cccc[n+]21` (racemic) returned a Ki of 125 nM.
`Oc1ccc2c(c1)C1CC(c3ccoc3)(c3ccoc3)C2c2cccc[n+]21` (racemic): on Glutamate NMDA receptor, the Ki worked out at 29 nM.
For `Fc1ccc2c(c1)C1c3cccc[n+]3C2CC1(c1ccoc1)c1ccoc1` (racemic), the logD in data set [1] came out at 0.75. For the same compound, the Ki at Glutamate NMDA receptor came out at 3.6 nM.
`Oc1ccc2c(c1)C1c3cccc[n+]3C2CC1(c1ccoc1)c1ccoc1` (racemic) showed a logD in data set [1] of 0.32. The compound also had a pKa in data set [2] of 8.8. Besides, the IC50 in data set [3] amounted to 1030 nM; in data set [4], 7.3 nM. In addition, the Ki on Glutamate NMDA receptor worked out at 2.1 nM. Further, the Ratio in data set [5] came to 142.
Turning to `Oc1cccc2c1C1c3cccc[n+]3C2CC1(c1ccoc1)c1ccoc1` (racemic), the logD in data set [1] was -0.81. Also, in data set [2], the pKa is 8.6. For the same compound, the IC50 in data set [3] is 3860 nM; in data set [4] it was 9.13 nM. Further, the affinity on Glutamate NMDA receptor, expressed as Ki, was 1.8 nM. For the same compound, the Ratio in data set [5] amounted to 422.
Consider `Brc1ccc(Br)c2c1C1CC(c3ccoc3)(c3ccoc3)C2c2cccc[n+]21` (racemic), for which the affinity at Glutamate NMDA receptor, expressed as Ki, was 345 nM.
As for `COc1cccc2c1C1c3cccc[n+]3C2CC1(c1ccoc1)c1ccoc1` (racemic), the logD in data set [1] is -3.66. In addition, on Glutamate NMDA receptor, the Ki turned out to be 6 nM.
With `CC12CC(c3ccoc3)(c3ccoc3)C(c3ccccc31)c1cccc[n+]12` (racemic), the affinity on Glutamate NMDA receptor, expressed as Ki, was 1.2 nM.
For the compound `Oc1ccc2[n+](c1)C1CC(c3ccoc3)(c3ccoc3)C2c2ccccc21` (racemic), at Glutamate NMDA receptor, the Ki worked out at 1530 nM.
`Oc1cccc2c1C1c3cccc[n+]3C2CC1(c1ccccc1)c1ccccc1` (racemic) registered a logD in data set [1] of 1.75. Also, affinity at Glutamate NMDA receptor was put at a Ki of 12 nM.
Regarding `COc1cc(OC)c2c(c1)C1CC(c3ccoc3)(c3ccoc3)C2c2cccc[n+]21` (racemic), the Ki at Glutamate NMDA receptor amounted to 3790 nM.
With `OCc1cccc2c1C1c3cccc[n+]3C2CC1(c1ccoc1)c1ccoc1` (racemic), the affinity on Glutamate NMDA receptor, expressed as Ki, was 159 nM.
As for `COc1c(Cl)ccc2c1C1c3cccc[n+]3C2CC1(c1ccoc1)c1ccoc1` (racemic), the Ki at Glutamate NMDA receptor worked out at 64 nM.
`O=S(=O)([O-])c1cccc2c1C1c3cccc[n+]3C2CC1(c1ccoc1)c1ccoc1` (racemic) showed an inhibition constant (Ki) at Glutamate NMDA receptor above 10000 nM.
At Glutamate NMDA receptor, `c1ccc2c(c1)C1CC(c3ccoc3)(c3ccoc3)C2c2cccc[n+]21` (racemic) came in with a Ki of 2 nM.
`c1ccc(C2(c3ccccc3)CC3c4ccccc4C2c2cccc[n+]23)cc1` (racemic) had a logD in data set [1] of -2.54. In data set [2], the pKa is 11.7. Besides, the IC50 stood at 18100 nM in data set [3] and 32 nM in data set [4]. Further, the Ratio in data set [5] was 564.
Compound `O=C(O)c1ccc2c(c1)C1c3cccc[n+]3C2CC1(c1ccoc1)c1ccoc1` (racemic) gave a logD in data set [1] of 1.76. For the same compound, the Ki on Glutamate NMDA receptor was above 10000 nM.
As for `Clc1cccc2[n+]1C1CC(c3ccoc3)(c3ccoc3)C2c2ccccc21` (racemic), on Glutamate NMDA receptor, the Ki worked out at 633 nM.
In data set [1], `Oc1c(Cl)ccc2c1C1c3cccc[n+]3C2CC1(c1ccoc1)c1ccoc1` (racemic) had a logD of -0.99. Also, the Ki at Glutamate NMDA receptor was 24 nM.
Consider `CCOC1(OCC)C2c3ccccc3C([n+]3ccccc32)C1(C)C` (racemic), for which, in data set [2], the pKa amounted to 12.2. Moreover, the IC50 in data set [3] came to 14200 nM; in data set [4], 27 nM. The Ratio in data set [5] turned out to be 527.
For `C[C@]12N[C@H](Cc3ccccc31)c1ccccc12` [DIZOCILPINE], in data set [2], the pKa amounted to 5.81. The figures for the 50% inhibitory concentration (IC50) in data set [3] and in data set [4] were 40 nM and 23 nM, respectively. For the same compound, in data set [5], the Ratio was found to be 1.6.
`c1ccc(C2(N3CCCCC3)CCCCC2)cc1` [PHENCYCLIDINE]: in data set [2], the pKa came out at 9.97. In addition, the IC50 turned out to be 450 nM in data set [3] and 270 nM in data set [4]. For the same compound, in data set [5], the Ratio was 1.7.

In general, Ki refers to a dissociation constant, usually derived from enzyme kinetics or from competition with a known ligand. A higher Ki goes with a looser hold on the target. As usually defined, the logD is the decadic logarithm of the distribution of all forms, ionised or not, between an organic phase and buffer at a given pH. A word on the pKa: it is the negative logarithm of the acid dissociation constant. In general, IC50 refers to the concentration needed to halve the response being measured.
